Measured values taken from ChEMBL document CHEMBL4765230, “Discovery of Orally Efficacious Phosphoinositide 3-Kinase δ Inhibitors with Improved Metabolic Stability” (J Med Chem, 2016).

Experiments:
[1] = target: PI3-kinase p110-delta/p85-alpha (Homo sapiens, UniProt O00329); experiment: Inhibition of human full length PI3K p110delta/p85alpha using […] as substrate measured after 30 mins by TR-FRET assay; type: protein-complex assay
PI3K p110 beta/p85 alpha = PI3K p110 beta/p85 alpha (Homo sapiens, UniProt P42338); experiment: Inhibition of recombinant human full-length N-terminal His-tagged PI3K p110beta/p85alpha using […] as substrate measured after 30 mins by TR-FRET assay; type: protein-complex assay
PI3K p110 beta/p85 alpha, sequence (P27986 whole entry, canonical isoform): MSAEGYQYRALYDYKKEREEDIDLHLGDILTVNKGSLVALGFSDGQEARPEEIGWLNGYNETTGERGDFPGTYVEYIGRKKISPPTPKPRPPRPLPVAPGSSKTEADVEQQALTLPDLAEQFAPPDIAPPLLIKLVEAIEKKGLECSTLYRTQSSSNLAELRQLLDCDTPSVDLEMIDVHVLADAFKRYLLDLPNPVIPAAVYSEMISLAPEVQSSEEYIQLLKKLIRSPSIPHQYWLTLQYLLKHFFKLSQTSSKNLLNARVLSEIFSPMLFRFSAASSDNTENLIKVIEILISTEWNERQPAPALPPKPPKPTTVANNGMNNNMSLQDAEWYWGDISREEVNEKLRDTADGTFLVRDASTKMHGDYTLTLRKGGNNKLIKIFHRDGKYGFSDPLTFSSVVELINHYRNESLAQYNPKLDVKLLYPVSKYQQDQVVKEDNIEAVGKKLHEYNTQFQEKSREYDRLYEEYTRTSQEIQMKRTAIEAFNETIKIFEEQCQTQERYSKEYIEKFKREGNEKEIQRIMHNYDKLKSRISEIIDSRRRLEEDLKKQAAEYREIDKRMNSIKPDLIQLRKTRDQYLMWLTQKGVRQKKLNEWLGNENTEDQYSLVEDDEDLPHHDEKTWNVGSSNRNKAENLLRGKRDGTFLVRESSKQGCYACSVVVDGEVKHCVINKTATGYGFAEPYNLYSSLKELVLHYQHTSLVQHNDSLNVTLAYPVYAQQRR
PI3K p110 beta/p85 alpha, sequence (P42338 whole entry, canonical isoform): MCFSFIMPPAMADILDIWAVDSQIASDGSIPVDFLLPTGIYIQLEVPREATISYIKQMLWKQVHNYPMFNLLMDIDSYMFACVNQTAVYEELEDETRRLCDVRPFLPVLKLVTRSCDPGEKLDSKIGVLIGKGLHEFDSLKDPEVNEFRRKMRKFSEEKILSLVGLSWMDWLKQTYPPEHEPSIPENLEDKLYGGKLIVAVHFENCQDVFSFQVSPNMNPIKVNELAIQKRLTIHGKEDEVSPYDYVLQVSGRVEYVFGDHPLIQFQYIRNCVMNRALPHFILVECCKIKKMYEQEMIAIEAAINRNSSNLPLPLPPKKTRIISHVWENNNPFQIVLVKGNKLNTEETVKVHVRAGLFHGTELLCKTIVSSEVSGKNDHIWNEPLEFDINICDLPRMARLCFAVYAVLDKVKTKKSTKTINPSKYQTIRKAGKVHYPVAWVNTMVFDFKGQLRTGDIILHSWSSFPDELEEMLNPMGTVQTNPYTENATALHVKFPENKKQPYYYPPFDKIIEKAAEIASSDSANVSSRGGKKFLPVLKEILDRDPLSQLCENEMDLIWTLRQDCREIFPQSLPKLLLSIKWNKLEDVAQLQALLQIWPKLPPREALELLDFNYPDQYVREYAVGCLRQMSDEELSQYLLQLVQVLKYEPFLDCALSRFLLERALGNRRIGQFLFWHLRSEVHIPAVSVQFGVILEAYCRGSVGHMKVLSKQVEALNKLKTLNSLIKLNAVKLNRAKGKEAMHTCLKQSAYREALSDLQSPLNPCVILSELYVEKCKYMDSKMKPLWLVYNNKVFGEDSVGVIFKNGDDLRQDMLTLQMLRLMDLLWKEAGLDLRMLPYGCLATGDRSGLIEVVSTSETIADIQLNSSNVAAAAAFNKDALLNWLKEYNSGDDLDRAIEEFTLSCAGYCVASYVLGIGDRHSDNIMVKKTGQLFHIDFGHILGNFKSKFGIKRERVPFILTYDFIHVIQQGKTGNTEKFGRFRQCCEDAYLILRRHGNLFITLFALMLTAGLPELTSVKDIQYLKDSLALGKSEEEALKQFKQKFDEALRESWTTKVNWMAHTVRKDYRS

[2] = target: T1, Phosphatidylinositol 4,5-bisphosphate 3-kinase catalytic subunit delta isoform (Homo sapiens, UniProt O00329); experiment: Inhibition of PI3Kdelta in human whole blood assessed as reduction in anti-FCepsilonR1 mAb-stimulated basophil activation preincubated for 60 mins followed by anti-FCepsilonR1 mAb stimulation and measured after 25 mins by flow cytometry analysis; type: tissue-based
T1 sequence (O00329 whole entry): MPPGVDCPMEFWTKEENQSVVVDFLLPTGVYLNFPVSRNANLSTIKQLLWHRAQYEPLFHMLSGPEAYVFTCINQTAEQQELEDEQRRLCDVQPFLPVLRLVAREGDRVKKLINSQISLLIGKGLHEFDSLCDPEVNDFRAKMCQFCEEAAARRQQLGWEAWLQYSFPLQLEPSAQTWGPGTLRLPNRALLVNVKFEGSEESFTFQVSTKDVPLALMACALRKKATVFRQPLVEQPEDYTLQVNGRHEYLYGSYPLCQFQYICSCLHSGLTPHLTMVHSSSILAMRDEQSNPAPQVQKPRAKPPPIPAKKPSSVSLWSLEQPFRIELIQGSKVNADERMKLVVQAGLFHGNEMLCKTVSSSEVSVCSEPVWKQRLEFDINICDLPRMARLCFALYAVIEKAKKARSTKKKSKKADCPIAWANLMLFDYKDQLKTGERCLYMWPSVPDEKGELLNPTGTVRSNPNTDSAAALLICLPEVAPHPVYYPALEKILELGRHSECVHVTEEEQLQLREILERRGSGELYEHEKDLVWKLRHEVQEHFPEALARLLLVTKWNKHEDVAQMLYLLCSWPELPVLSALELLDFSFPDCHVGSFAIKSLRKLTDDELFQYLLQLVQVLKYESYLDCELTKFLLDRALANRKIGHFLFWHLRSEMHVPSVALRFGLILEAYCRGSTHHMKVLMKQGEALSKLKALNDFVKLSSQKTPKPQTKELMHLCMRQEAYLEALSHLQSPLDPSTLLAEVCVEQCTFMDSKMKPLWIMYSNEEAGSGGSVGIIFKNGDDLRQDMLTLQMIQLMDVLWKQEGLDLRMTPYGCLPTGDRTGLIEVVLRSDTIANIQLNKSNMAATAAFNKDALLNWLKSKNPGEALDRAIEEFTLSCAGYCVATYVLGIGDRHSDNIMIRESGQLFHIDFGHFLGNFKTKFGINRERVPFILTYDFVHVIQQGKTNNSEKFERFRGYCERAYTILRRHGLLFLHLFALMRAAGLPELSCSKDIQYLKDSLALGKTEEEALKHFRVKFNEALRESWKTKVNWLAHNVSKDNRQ

[3] = Drug degradation at low pH; type: physicochemical
Procedure, shortened: (§1)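 Compound diluted from acetonitrile or DMSO stock to 100 μg/mL final in 50 mM phosphate buffer, pH 2 (or pH 7), ionic strength 0.15 M NaCl, 40 °C in autosampler. Timed injections analysed by reverse-phase UPLC-UV (220 nm); pseudo-first-order kobs from ln c vs time; t50 and t90 calculated.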

[4] = Chemical stability of the compound at pH 2 phosphate buffer assessed as time required for 90% hydrolytic degradation at 100 ug/ml and 40 degreeC by UPLC-UV analysis; type: physicochemical; conditions: in the assay text read “10% hydrolytic degradation” for “90% hydrolytic degradation”, dose 100 µg/ml; procedure, shortened: as §1
[5] = Selectivity index, ratio of IC50 for inhibition of recombinant human full-length N-terminal His-tagged PI3K p110beta/p85alpha to IC50 for inhibition of human full length PI3K p110delta/p85alpha
[6] = target: PI3-kinase p110-alpha/p85-alpha (Homo sapiens, UniProt P42336); experiment: Inhibition of human full length PI3K p110alpha/p85alpha using […] as substrate measured after 30 mins by TR-FRET assay; type: protein-complex assay
PI3-kinase p110-alpha/p85-alpha, sequence (P27986 whole entry): as the sequence (P27986 whole entry, canonical isoform) above
PI3-kinase p110-alpha/p85-alpha, sequence (P42336 whole entry): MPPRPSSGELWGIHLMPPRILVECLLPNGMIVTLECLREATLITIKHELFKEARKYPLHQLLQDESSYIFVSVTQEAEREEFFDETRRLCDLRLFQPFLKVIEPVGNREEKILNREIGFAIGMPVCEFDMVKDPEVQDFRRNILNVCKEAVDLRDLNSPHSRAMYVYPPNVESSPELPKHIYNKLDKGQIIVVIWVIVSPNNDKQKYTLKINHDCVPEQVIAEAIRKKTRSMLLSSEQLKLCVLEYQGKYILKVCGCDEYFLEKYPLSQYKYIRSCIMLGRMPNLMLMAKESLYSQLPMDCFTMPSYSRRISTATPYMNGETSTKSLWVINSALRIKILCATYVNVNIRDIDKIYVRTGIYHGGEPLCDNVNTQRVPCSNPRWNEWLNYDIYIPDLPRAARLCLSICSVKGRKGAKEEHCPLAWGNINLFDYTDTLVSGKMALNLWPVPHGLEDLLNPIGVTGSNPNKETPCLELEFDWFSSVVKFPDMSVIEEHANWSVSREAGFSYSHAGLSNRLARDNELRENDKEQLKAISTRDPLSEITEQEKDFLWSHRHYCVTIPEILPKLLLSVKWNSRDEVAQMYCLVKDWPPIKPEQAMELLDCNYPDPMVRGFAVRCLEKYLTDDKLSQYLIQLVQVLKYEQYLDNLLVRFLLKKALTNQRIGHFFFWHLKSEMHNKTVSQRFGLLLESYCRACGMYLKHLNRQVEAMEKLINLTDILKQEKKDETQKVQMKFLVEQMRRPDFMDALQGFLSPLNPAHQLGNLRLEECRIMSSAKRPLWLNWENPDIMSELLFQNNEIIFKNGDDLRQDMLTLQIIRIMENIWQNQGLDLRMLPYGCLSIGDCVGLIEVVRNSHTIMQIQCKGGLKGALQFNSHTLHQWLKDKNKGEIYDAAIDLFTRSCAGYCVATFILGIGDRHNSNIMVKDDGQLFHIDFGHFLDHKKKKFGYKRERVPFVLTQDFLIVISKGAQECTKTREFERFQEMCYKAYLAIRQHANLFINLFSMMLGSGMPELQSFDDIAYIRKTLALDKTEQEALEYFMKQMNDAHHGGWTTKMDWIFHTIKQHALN

[7] = Chemical stability of the compound at pH 2 phosphate buffer assessed as time required for 50% hydrolytic degradation at 100 ug/ml and 40 degreeC by UPLC-UV analysis; type: physicochemical; conditions: dose 100 µg/ml, read-out: Time (converted); procedure, shortened: as §1
[8] = target: Phosphatidylinositol 4,5-bisphosphate 3-kinase catalytic subunit gamma isoform (Homo sapiens, UniProt P48736); experiment: Inhibition of human full length PI3K p110gamma using […] as substrate measured after 30 mins by TR-FRET assay
Phosphatidylinositol 4,5-bisphosphate 3-kinase catalytic subunit gamma isoform, sequence (P48736 whole entry, canonical isoform): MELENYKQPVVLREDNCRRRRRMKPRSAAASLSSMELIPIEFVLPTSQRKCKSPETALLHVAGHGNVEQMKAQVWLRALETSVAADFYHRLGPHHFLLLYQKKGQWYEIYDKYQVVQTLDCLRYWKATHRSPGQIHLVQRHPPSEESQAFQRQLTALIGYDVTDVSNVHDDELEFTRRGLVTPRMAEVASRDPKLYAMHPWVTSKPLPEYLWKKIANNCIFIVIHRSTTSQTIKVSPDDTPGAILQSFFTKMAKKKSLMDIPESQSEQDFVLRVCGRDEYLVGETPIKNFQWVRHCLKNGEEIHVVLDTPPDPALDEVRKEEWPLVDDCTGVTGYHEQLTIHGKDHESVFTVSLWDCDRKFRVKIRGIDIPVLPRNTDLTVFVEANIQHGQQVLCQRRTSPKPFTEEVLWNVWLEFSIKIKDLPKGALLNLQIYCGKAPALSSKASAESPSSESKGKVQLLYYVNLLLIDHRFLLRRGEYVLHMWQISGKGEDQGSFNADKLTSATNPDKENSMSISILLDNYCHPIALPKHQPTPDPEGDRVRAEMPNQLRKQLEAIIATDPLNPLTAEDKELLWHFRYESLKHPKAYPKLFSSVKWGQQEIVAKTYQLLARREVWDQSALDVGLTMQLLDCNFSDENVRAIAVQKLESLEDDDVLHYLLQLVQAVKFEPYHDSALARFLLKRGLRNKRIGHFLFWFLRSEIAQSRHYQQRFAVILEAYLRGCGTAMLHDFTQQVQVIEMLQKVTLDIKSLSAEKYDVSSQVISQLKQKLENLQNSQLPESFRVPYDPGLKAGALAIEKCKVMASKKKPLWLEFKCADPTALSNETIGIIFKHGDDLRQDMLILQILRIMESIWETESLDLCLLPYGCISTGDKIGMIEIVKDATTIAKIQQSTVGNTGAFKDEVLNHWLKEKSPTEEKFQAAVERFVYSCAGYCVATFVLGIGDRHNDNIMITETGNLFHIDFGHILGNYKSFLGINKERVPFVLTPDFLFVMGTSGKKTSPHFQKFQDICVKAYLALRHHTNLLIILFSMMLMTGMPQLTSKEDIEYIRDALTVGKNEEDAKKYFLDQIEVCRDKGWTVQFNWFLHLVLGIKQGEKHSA

[9] = Selectivity index, ratio of IC50 for inhibition of human full length PI3K p110alpha/p85alpha to IC50 for inhibition of human full length PI3K p110delta/p85alpha
[10] = Half life of the compound; type: physicochemical
[11] = Chemical stability of the compound under aqueous acidic condition; type: physicochemical; conditions: buffer; procedure, shortened: as §1
[12] = Selectivity index, ratio of IC50 for inhibition of human full length PI3K p110gamma to IC50 for inhibition of human full length PI3K p110delta/p85alpha
[13] = Clearance in dog at 1 mg/kg, iv; type: ADME, organism-based, Canis lupus familiaris; conditions: in vivo
[14] = Volume of distribution at steady state in rat at 1 mg/kg, iv; type: ADME, organism-based; conditions: in vivo, read-out: Vdss
Procedure, shortened: (§2)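 Rats and dog received 1 mg/kg intravenously, formulated in 12% w/v Captisol in water. Volume of distribution was taken at steady state from the iv plasma profile. Three animals per dosing route.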

[15] = Volume of distribution at steady state in dog at 1 mg/kg, iv; type: ADME, organism-based, Canis lupus familiaris; conditions: in vivo, read-out: Vdss; procedure, shortened: as §2
[16] = Clearance in rat at 1 mg/kg, iv; type: ADME, organism-based; conditions: in vivo
[17] = Oral bioavailability in rat at 5 mg/kg; type: ADME, organism-based; conditions: in vivo
[18] = Drug degradation assessed as acid-mediated compound hydrolysis at 40 degreeC measured at 3 hrs; type: physicochemical; conditions: read-out: Drug degradation; procedure, shortened: as §1

PI3-kinase p110-delta/p85-alpha, sequence (P27986 whole entry, one chain of several): as the sequence (P27986 whole entry, canonical isoform) above

| IC50 (PI3K p110 beta/p85 alpha) | EC50 [2] | IC50 [6] | half-life at 100 ug/ml [7] | IC50 [8] | Compound | other results |
| --- | --- | --- | --- | --- | --- | --- |
| 440 nM | 0.5 nM | 3100 nM | 20 h | 120 nM | C[C@H](Nc1nc(N)nc(N)c1C#N)c1nc2c(F)ccc(Cl)c2c(=O)n1-c1cncc(F)c1 | clearance [13]: 5.17 mL/min/kg; Vd [14]: 1.4 L/kg; Time [4]: 2.9 h; Vd [15]: 0.96 L/kg; clearance [16]: 17.7 mL/min/kg; bioavailability [17]: 46% |
| 3100 nM | 4 nM | 8700 nM | – | 700 nM | C[C@H](Nc1nc(N)nc(N)c1C#N)c1nc2cccc(Cl)c2c(=O)n1-c1cncc(C#N)c1 | IC50 [1]: 13 nM |
| 1200 nM | 4 nM | 8300 nM | – | 1200 nM | C[C@H](Nc1nc(N)nc(N)c1C#N)c1nc2cccc(Cl)c2c(=O)n1-c1cncc(Cl)c1 | – |
| 2600 nM | 7 nM | 10000 nM | – | 2300 nM | C[C@H](Nc1nc(N)nc(N)c1C#N)c1nc2cccc(Cl)c2c(=O)n1-c1cncc(C2CC2)c1 | – |

Further lines, the compound ahead of its results:

| Compound | IC50 (PI3K p110 beta/p85 alpha) | EC50 [2] | IC50 [6] | half-life at 100 ug/ml [7] | IC50 [8] | other results |
| --- | --- | --- | --- | --- | --- | --- |
| C[C@H](Nc1nc(N)nc(N)c1C#N)c1nc2cccc(Cl)c2c(=O)n1-c1cncc(F)c1 | 740 nM | 1.2 nM | 4300 nM | 3.6 h | 150 nM | IC50 [1]: 1.7 nM; Drug degradation [3]: Active; Time [4]: 0.5 h; Ratio IC50 [5]: 430 |
| C[C@H](Nc1nc(N)nc(N)c1C#N)c1nc2cccc(F)c2c(=O)n1-c1cc(F)cc(F)c1 | – | – | – | 34 h | – | Ratio IC50 [9]: 1900; half-life [10]: 34 h; Ratio IC50 [5]: 650; Stabilty [11]: Stable; Ratio IC50 [12]: 180 |
| Cc1ccncc1-n1c([C@H](C)Nc2nc(N)nc(N)c2C#N)nc2cccc(Cl)c2c1=O (stereo in doubt; 26) | 370 nM | – | 9700 nM | – | 1300 nM | – |
| C[C@H](Nc1nc(N)nc(N)c1C#N)c1nc2c(F)ccc(Cl)c2c(=O)n1-c1cccnc1 | 46 nM | 0.5 nM | 770 nM | 19 h | 51 nM | clearance [13]: 3.5 mL/min/kg; Vd [14]: 3.2 L/kg; degraded at 3 h [18]: 10%; Time [4]: 2.8 h; Vd [15]: 0.51 L/kg; clearance [16]: 26.7 mL/min/kg; bioavailability [17]: 24% |
| Cc1c(F)cncc1-n1c([C@H](C)Nc2nc(N)nc(N)c2C#N)nc2cccc(Cl)c2c1=O (stereo in doubt; 28) | 1750 nM | – | 10000 nM | – | 6900 nM | IC50 [1]: 40 nM |
| C[C@H](Nc1nc(N)nc(N)c1C#N)c1nc2c(Cl)cccc2c(=O)n1-c1cccnc1 | 390 nM | 5 nM | 3100 nM | – | 1100 nM | – |
| COc1cncc(-n2c([C@H](C)Nc3nc(N)nc(N)c3C#N)nc3cccc(Cl)c3c2=O)c1 | 3000 nM | 3 nM | 10000 nM | – | 830 nM | – |
